Assay [1] deals with T1, Muscarinic acetylcholine receptor M5 (Homo sapiens, UniProt P08912).
T1 sequence (P08912 whole entry): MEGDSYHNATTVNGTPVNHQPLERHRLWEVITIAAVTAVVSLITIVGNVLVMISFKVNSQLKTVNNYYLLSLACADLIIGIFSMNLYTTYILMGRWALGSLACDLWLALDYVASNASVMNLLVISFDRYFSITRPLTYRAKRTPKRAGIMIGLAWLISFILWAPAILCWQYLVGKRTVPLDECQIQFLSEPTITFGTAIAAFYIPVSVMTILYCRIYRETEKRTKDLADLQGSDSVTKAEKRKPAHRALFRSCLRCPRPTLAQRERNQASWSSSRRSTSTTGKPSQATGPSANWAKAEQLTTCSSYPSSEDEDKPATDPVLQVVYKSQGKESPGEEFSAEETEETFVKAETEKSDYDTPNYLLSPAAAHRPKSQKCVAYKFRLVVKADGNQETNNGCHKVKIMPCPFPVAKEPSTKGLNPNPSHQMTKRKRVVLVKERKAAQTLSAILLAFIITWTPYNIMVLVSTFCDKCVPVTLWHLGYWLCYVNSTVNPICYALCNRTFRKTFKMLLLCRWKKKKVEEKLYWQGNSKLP
Description: Antagonist activity at human muscarinic M5 receptor assessed as inhibition of acetylcholine-induced calcium response. The assay is classed as functional. The gist of the method:
(§1)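 Concentration–response curves (10-point) run in cells expressing human M1, M2, M3, M4 or M5 receptors, n=3. IC50 comes from the curves, with pIC50 also reported. The residual ACh response at 30 μM is given as % ACh min (mean±SEM).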

Assay [2] concerns the target T2, Muscarinic acetylcholine receptor M1 (Homo sapiens, UniProt P11229).
T2 sequence (P11229 whole entry): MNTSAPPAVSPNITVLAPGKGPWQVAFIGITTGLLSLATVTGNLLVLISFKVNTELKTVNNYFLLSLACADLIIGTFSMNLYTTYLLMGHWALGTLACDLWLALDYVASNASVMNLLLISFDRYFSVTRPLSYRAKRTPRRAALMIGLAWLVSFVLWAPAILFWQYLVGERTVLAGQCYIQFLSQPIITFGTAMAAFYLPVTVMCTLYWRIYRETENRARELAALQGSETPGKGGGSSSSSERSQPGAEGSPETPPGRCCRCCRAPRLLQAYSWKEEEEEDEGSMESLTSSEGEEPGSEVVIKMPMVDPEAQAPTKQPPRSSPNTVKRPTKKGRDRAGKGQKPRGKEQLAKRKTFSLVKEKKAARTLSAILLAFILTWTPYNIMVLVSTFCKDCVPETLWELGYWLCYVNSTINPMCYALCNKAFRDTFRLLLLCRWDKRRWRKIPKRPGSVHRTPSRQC
Description: Antagonist activity at human muscarinic M1 receptor assessed as inhibition of acetylcholine-induced calcium response. It is filed as functional. In outline:
as §1

The target in assay [3] is T3, Muscarinic acetylcholine receptor M2 (Homo sapiens, UniProt P08172).
T3 sequence (P08172 whole entry): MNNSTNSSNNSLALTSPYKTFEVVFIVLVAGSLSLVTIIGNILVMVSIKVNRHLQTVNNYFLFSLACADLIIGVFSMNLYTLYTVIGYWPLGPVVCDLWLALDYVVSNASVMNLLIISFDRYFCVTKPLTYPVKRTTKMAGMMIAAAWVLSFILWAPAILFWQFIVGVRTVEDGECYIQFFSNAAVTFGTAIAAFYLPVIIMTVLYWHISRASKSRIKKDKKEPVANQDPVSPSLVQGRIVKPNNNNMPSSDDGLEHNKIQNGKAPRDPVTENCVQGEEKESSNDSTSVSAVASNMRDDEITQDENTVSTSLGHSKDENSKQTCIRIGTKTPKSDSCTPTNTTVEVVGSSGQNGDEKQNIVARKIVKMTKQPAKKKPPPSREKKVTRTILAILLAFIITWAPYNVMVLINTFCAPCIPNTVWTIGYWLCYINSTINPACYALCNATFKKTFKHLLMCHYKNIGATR
Description: Antagonist activity at human muscarinic M2 receptor assessed as inhibition of acetylcholine-induced calcium response. The assay is classed as functional. The gist of the method:
as §1

The target in assay [4] is T4, Muscarinic acetylcholine receptor M3 (Homo sapiens, UniProt P20309). Briefly: Antagonist activity at human muscarinic M3 receptor assessed as inhibition of acetylcholine-induced calcium response. The assay is classed as functional. In outline:
as §1
Target sequence in this assay (P20309 whole entry): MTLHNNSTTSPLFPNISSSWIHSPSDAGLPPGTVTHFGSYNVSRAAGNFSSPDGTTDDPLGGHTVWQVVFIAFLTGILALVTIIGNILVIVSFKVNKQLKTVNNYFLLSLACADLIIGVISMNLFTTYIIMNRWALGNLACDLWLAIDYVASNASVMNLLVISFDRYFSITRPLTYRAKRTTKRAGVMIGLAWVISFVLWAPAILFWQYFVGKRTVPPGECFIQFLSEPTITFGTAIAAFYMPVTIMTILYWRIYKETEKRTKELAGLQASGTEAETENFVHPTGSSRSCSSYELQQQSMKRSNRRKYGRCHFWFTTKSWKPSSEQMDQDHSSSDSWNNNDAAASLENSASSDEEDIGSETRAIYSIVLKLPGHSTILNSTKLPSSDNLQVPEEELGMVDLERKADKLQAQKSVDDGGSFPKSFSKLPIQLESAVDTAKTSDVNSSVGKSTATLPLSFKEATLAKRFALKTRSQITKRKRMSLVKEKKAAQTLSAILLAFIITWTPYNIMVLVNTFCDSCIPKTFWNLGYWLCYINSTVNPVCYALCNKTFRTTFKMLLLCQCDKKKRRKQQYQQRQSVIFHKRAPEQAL

The target of assay [5] is T5, Muscarinic acetylcholine receptor M4 (Homo sapiens, UniProt P08173).
T5 sequence (P08173 whole entry): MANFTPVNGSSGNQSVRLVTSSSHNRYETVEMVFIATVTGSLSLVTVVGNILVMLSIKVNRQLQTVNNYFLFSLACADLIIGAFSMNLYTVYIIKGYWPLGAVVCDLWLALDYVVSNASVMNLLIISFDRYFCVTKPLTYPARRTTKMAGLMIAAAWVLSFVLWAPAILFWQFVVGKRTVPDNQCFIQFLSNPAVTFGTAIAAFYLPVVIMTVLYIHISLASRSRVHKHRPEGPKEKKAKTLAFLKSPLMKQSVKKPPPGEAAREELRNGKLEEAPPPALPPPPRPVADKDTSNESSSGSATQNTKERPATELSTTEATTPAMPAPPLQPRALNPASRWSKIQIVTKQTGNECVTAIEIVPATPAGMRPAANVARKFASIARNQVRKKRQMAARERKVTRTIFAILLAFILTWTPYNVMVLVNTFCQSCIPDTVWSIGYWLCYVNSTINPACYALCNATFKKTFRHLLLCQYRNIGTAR
Briefly: Antagonist activity at human muscarinic M4 receptor assessed as inhibition of acetylcholine-induced calcium response. The assay is classed as functional. In outline: as §1

In assay [6] the target is T6, Muscarinic acetylcholine receptor M5 (Homo sapiens) (UniProt P08912).
T6 sequence (whole entry): T1 sequence (P08912 whole entry)
Description: Antagonist activity at human muscarinic M5 receptor assessed as inhibition of acetylcholine-induced calcium response at 10 uM. It is filed as functional. In outline: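 Single-point functional assay in hM5 cells challenged with an EC80 of ACh, compound at 10 μM. Result is % inhibition, averaged from three determinations.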

The target of assay [7] is T1, Muscarinic acetylcholine receptor M5. Briefly: Displacement of [3H]NMS from human muscarinic M5 receptor. In outline:
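Competition binding against [3H]-N-methylscopolamine in membranes prepared from cells expressing human M5, n=3.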

The target of assay [8] is T6, Muscarinic acetylcholine receptor M5 (Homo sapiens). Briefly: Antagonist activity at human muscarinic M5 receptor assessed as minimum acetylcholine-induced calcium response at 10 uM. It is filed as functional. Also on record: scale not given: the % may be the effect or the level left.
The target of assay [9] is T7, Muscarinic acetylcholine receptor M1 (Homo sapiens) (UniProt P11229).
T7 sequence (whole entry): T2 sequence (P11229 whole entry)
Description: Antagonist activity at human muscarinic M1 receptor assessed as minimum acetylcholine-induced calcium response at 30 uM. It is filed as functional. Also on record: scale not given: the % may be the effect or the level left. The gist of the method:
as §1

For assay [10], the target named is T8, Muscarinic acetylcholine receptor M2 (Homo sapiens) (UniProt P08172).
T8 sequence (whole entry): T3 sequence (P08172 whole entry)
Briefly: Antagonist activity at human muscarinic M2 receptor assessed as minimum acetylcholine-induced calcium response at 30 uM. It is filed as functional. Also on record: scale not given: the % may be the effect or the level left. In outline:
as §1

In assay [11] the target is T4, Muscarinic acetylcholine receptor M3. Briefly: Antagonist activity at human muscarinic M3 receptor assessed as minimum acetylcholine-induced calcium response at 30 uM. Also on record: scale not given: the % may be the effect or the level left. It is filed as functional. The gist of the method:
as §1
Target sequence in this assay (P20309 whole entry, looked up): as the sequence (P20309 whole entry) above

The target in assay [12] is T9, Muscarinic acetylcholine receptor M4 (Homo sapiens) (UniProt P08173).
T9 sequence (whole entry): T5 sequence (P08173 whole entry)
Description: Antagonist activity at human muscarinic M4 receptor assessed as minimum acetylcholine-induced calcium response at 30 uM. Also on record: scale not given: the % may be the effect or the level left. The assay is classed as functional. In outline: as §1

The target of assay [13] is T6, Muscarinic acetylcholine receptor M5 (Homo sapiens). Description: Antagonist activity at human muscarinic M5 receptor assessed as minimum acetylcholine-induced calcium response at 30 uM. The assay is classed as functional. Also on record: scale not given: the % may be the effect or the level left. In outline: as §1
Assay [14] has the same target. Description: Antagonist activity at human muscarinic M5 receptor assessed as inhibition of acetylcholine-induced calcium response at 30 uM. It is filed as functional. In outline: as §1

Active and inactive are the calls of the source. The rule behind the calls is not given here.

As to `Cc1nn(C)c(C)c1S(=O)(=O)N1CCC2(CC1)OCCS2`, the IC50 was 3.86 to 6.2 µM in [1] (read-out: IC50); 0.661 µM in assay [1] (read-out: pIC50 (converted)); above 10 µM in [2]; above 10 µM in assay [3]; above 10 µM in assay [4]; above 10 µM in [5]. Further, the Imax in assay [6] fell in the range of 50 to 88%. This compound also had a Ki in assay [7] of 2.7 µM. Further, the Activity in assay [8] worked out at 12.6%; in assay [9] it was 61%; in assay [10] it was 37%; in assay [11], 55%; in [12] it was 55%; in [13], 16%.
`Cn1cc(S(=O)(=O)N2CCC3(CC2)OCCS3)cn1`: in assay [1] (read-out: IC50), the IC50 is above 10 µM. For the same compound, the inhibition in [6] came out at 27%.
On the same counts, the results for `Cc1nn(C)c(C)c1S(=O)(=O)N1CCC2(CCCO2)CC1` are above 10 µM and 37%.
Consider `Cc1noc(C)c1CCc1nnc2scc(-c3ccc(Cl)cc3)n12`, for which, in [1] (read-out: IC50), the IC50 was above 10 µM. In addition, the inhibition in assay [14] came out at 40%.
On to `Fc1cc(F)cc(-c2nnc(Cc3nc(-c4ccc5c(c4)OCO5)no3)o2)c1`, for which the IC50 in [1] (read-out: IC50) was 5.16 µM; in [2] it was 2.8 µM; in assay [3] it was 0.93 µM; in assay [5], above 10 µM. For the same compound, the Imax in assay [6] came out at 70%.
In the case of `Cc1nn(C)c(C)c1S(=O)(=O)N1CCC2(CC1)SCCS2`, the IC50 in [1] (read-out: IC50) was above 10 µM. Besides, in [6], the inhibition came out at 86%.
`CCN(C(=O)Cn1cc(-c2ccccc2)c(N2CCOCC2)n1)c1cccc(C)c1`: in assay [1] (read-out: IC50), the IC50 is above 10 µM. The inhibition in [14] came to 40%.
Regarding `O=S(=O)(c1cc(F)cc(F)c1)N1CCC2(CC1)OCCS2`, the IC50 in assay [1] (read-out: IC50) is above 10 µM. For the same compound, in assay [6], the inhibition is 62%.
Turning to `Cc1nn(C)cc1S(=O)(=O)N1CCC2(CC1)OCCS2`, in assay [6], the inhibition result was “inactive”.
For `Cc1nn(C)c(C)c1S(=O)(=O)N1CCC2(CC1)OCCO2`, the IC50 in assay [1] (read-out: IC50) was above 10 µM. Besides, the inhibition in [6] amounted to 45%.
On to `COc1ccc([C@@]23c4ccccc4C(=O)N2CCN3C(=O)c2cc(F)c(F)c(F)c2)cc1C`, for which the IC50 is 0.246 µM in [1] (read-out: IC50); above 30 µM in [2]; above 30 µM in assay [3]; above 30 µM in assay [4]; above 30 µM in assay [5].
Take `Cc1c(S(=O)(=O)N2CCC3(CC2)OCCS3)cnn1C`: the IC50 in [1] (read-out: IC50) is above 10 µM. Further, the inhibition in [6] turned out to be 83%.
Turning to `Cc1noc(C)c1S(=O)(=O)N1CCC2(CC1)OCCS2`, the IC50 in assay [1] (read-out: IC50) was above 10 µM. Further, in assay [6], the inhibition was determined as 40%.
With `Cn1cnc(S(=O)(=O)N2CCC3(CC2)OCCS3)c1`, the inhibition result in assay [6] was “inactive”.
For `O=S(=O)(c1ccc(F)c(Cl)c1)N1CCC2(CC1)OCCS2`, the IC50 in assay [1] (read-out: IC50) is above 10 µM. The inhibition in [6] came to 83%.
`O=S(=O)(c1cc(F)c(F)c(F)c1)N1CCC2(CC1)OCCS2`: the IC50 in [1] (read-out: IC50) was above 10 µM. Also, the inhibition in assay [6] is 55%.

These data come from ChEMBL document CHEMBL4431336, “Ligand-based virtual screen for the discovery of novel M5 inhibitor chemotypes” (Bioorg Med Chem Lett, 2016).
